Experimental data from ChEMBL document CHEMBL4732020, “The modulatory role of sulfated and non-sulfated small molecule heparan sulfate-glycomimetics in endothelial dysfunction: absolute structural clarification, molecular docking and simulated dynamics, SAR analyses and ADMET studies” (RSC Med Chem, 2021).

Assays:
[1] = tested on: HepG2; experiment: Antioxidant activity in human HepG2 cells assessed as decrease in FFA-induced oxidatively stress by measuring NO production using DAF-2 by H2DCFDA dye based fluorescence assay relative to control; format: functional; parameters: concentration or dose not given beside the values
Method in brief: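 Palmitate (100 µmol/L)-BSA stressed HepG2 with glycomimetics 1 µmol/L (3 h co-treatment or 12 h pretreatment). For NO: L-arginine 100 µmol/L for 5 min at 37 °C, DAF-2 0.1 µmol/L for 2 min, then A23187 for 30 min; ex 485/em 540 nm, autofluorescence subtracted. L-NAME 100 µmol/L in some runs. ROS: CM-H2DCFDA 10 µmol/L, 30 min, 37 °C, ex 490/em 540 nm.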

[2] = Metabolic stability in rat liver microsomes assessed as half life at 3 uM measured up to 45 mins in presence of NADPH by LC-MS/MS analysis; format: ADME, Microsome
Method in brief: (§1)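 Pooled liver microsomes 0.5 mg/mL protein in 0.1 M phosphate pH 7.4 with compound 3 µM (0.25% DMSO), prewarmed at 37 °C. Started with NADPH 1 mM; sampled at 0, 5, 15, 30, 45 min into methanol. Minus-NADPH control at 45 min; single incubations. t½ = 0.693/k; CLint = V×0.693/t½ in µL/min/mg protein.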

[3] = tested on: HepG2; experiment: Antioxidant activity in human HepG2 cells assessed as decrease in FFA-induced ROS production after 24 hrs by ethidium/DAPI based fluorescence assay relative to control; format: functional
Method in brief: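 Cells in serum-free DMEM with 2% fatty-acid-free BSA or palmitate-BSA (100 µmol/L) plus glycomimetics (1 or 10 µmol/L) for 24 h. Then 10 µmol/L dihydroethidium in Hepes-buffered solution for 30 min, DAPI 0.3 µmol/L counterstain. Fluorescence microscopy with constant imaging settings; ROS taken as ethidium/DAPI fluorescence ratio.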

[4] = target: T1, Nitric oxide synthase 3 (Homo sapiens) (UniProt P29474); experiment: Induction of eNOS phosphorylation in FFA-induced oxidatively stress human HepG2 cells by Western blot analysis relative to control; parameters: concentration or dose not given beside the values
T1 sequence (whole entry): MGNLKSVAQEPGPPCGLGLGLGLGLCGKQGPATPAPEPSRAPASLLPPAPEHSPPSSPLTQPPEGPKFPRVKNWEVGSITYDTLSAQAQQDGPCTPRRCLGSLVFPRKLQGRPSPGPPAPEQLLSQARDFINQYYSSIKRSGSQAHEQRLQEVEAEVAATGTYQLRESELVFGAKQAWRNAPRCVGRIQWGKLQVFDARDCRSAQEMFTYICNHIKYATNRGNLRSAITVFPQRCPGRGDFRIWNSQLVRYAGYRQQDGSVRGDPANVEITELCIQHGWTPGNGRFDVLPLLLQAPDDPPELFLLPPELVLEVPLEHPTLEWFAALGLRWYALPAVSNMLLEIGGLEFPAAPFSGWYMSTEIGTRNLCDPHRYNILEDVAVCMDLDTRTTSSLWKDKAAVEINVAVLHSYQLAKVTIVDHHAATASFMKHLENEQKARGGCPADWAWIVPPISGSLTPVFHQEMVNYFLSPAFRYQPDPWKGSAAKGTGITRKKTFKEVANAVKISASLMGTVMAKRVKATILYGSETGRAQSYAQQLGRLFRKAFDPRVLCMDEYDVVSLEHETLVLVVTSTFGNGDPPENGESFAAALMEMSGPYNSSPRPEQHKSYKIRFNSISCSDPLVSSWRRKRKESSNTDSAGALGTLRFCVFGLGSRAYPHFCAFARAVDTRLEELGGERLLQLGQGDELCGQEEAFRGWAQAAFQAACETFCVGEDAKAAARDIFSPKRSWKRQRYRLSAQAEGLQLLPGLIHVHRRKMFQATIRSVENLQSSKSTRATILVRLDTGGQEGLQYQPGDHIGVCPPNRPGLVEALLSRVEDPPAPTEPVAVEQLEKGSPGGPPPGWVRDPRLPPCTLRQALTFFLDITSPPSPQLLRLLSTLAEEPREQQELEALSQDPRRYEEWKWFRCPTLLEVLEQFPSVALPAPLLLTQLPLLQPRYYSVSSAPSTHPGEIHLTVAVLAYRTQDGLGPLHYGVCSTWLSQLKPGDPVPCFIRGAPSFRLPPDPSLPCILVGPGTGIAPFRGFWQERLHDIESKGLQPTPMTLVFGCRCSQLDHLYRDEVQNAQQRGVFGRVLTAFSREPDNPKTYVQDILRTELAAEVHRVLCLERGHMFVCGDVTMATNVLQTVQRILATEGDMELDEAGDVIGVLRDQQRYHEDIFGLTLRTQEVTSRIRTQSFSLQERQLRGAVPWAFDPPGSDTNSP
Method in brief: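 HepG2 stressed with palmitate 100 µmol/L-BSA plus glycomimetics 1 µmol/L. Lysed in RIPA, 30 µg protein by SDS-PAGE onto PVDF. Blocked 1 h in 5% milk/TBS-T; rabbit anti-phospho-eNOS overnight at 4 °C, HRP secondary 1 h at RT, ECL detection. Signal quantified by densitometry.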

[5] = Metabolic stability in mouse liver microsomes assessed as half life at 3 uM measured up to 45 mins in presence of NADPH by LC-MS/MS analysis; format: ADME, Microsome; method in brief: as §1
[6] = Metabolic stability in mouse liver microsomes assessed as intrinsic clearance at 3 uM measured up to 45 mins in presence of NADPH by LC-MS/MS analysis; format: ADME, Microsome; details: read-out: CLH; method in brief: as §1
[7] = tested on: HepG2; experiment: Cytotoxicity against human HepG2 cells assessed as reduction in cell viability incubated for 72 hrs by MTT assay; format: cell-based; details: hepg2, 72 h
Method in brief: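 HepG2 plated 24 h before dosing. Compound at 8 concentrations in triplicate, serially diluted in 0.5% DMSO growth medium, for 72 h. MTT loaded 1 h before end; solubilised in DMSO, read at 570 nm. Significance limits come from vehicle wells. Minimum effective concentration taken from the lowest concentration exceeding significance; AC50 fitted when dose-response is clear.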

[8] = Kinetic solubility of compound in PBS at pH 7.4 incubated for 2 hrs by turbidometric analysis; format: physicochemical; details: read-out: Kinetic_solubility
Method in brief: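 DMSO solutions diluted 1 in 100 into 0.01 M PBS pH 7.4 (final 1% DMSO) to give 1–100 µM; 7 replicate wells. Incubated 2 h at 37 °C, absorbance read at 620 nm. Solubility estimated as the concentration raising absorbance above vehicle.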

[9] = Chemical stability of compound; format: physicochemical
[10] = tested on: HepG2; experiment: Antioxidant activity in human HepG2 cells assessed as decrease in FFA-induced NADPH oxidase activity by lucigenin-enhanced chemiluminescence based scintillation counting method relative to control; format: functional
Method in brief: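 HepG2 cells given FFA-BSA (palmitate 100 µmol/L) with glycomimetics 1 µmol/L for 3 h, or 12 h pretreatment then 3 h palmitate. Homogenized in 20 mmol/L H2KPO4/1 mmol/L EDTA with protease inhibitors. 50 µg protein with NADPH 100 µmol/L and lucigenin 5 µmol/L; luminescence over 200 s. Basal activity subtracted; expressed as RLU/min/µg protein.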

[11] = Metabolic stability in rat liver microsomes assessed as intrinsic clearance at 3 uM measured up to 45 mins in presence of NADPH by LC-MS/MS analysis; format: ADME, Microsome; details: read-out: CLH; method in brief: as §1
[12] = target: Voltage-gated inwardly rectifying potassium channel KCNH2 (Homo sapiens, UniProt Q12809); experiment: Inhibition of recombinant human ERG expressed in CHO cells at -80 mV holding potential by automated patch clamp method; format: cell-based
Method in brief: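 hERG-CHO cells on automated IonWorks patch clamp at room temperature. Extracellular DPBS pH 7.2, HEPES-buffered intracellular solution, amphotericin B perforation. Compounds typically at 0.008–25 µM (5-fold steps, final DMSO 0.25%), 300 s exposure, 4 replicate wells. Response is post/pre current ×100; IC50 from Hill fit.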

[13] = tested on: HepG2 (Homo sapiens); experiment: Cytotoxicity against HepG2 cells assessed as reduction in cell viability incubated for 72 hrs by MTT assay; details: hepg2, 72 h

Voltage-gated inwardly rectifying potassium channel KCNH2, sequence (Q12809 whole entry): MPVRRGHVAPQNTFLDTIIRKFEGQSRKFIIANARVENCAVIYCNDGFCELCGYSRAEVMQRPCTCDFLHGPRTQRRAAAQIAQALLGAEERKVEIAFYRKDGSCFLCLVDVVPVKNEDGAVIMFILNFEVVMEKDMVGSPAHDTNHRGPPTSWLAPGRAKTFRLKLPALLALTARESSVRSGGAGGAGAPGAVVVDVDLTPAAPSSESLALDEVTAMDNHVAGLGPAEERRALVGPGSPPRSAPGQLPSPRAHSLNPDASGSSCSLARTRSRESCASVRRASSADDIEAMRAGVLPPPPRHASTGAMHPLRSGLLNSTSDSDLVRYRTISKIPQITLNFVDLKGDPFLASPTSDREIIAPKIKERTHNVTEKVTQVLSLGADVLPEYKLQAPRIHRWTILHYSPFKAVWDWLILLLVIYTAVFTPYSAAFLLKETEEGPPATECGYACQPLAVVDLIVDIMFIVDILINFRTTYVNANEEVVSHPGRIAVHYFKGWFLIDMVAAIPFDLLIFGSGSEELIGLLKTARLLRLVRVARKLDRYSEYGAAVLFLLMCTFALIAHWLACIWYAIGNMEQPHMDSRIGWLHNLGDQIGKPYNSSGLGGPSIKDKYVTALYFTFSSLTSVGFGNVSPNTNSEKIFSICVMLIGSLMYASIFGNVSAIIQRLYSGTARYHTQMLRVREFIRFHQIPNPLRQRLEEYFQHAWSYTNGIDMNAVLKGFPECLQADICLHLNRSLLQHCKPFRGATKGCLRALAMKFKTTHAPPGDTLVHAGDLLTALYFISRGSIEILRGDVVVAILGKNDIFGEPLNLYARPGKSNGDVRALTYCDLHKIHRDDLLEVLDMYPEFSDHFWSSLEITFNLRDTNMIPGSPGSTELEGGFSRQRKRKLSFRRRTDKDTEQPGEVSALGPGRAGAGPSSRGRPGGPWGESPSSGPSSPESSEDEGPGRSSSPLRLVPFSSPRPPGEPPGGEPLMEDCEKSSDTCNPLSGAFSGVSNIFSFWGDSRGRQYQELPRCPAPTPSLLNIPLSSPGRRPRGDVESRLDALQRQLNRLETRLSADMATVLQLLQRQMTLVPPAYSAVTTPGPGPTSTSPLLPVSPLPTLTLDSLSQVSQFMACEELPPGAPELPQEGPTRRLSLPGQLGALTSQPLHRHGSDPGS

Row | Structure (SMILES) | Activity [1] [%] | half-life at 3 µM [2] [h] | inhibition (INH) [3] [%] | Activity [4] [%] | half-life at 3 µM [5] [h] | microsomal CLint at 3 µM [6] [µL/min/mg] | Activity [7] | solubility kinetic at 2 h [8] [µM] | Stabilty [9] | inhibition (INH) [10] [%] | microsomal CLint at 3 µM [11] [µL/min/mg] | IC50 [12] [µM] | Activity [13]
1 | COC(=O)c1cc(OC[C@H](COS(=O)(=O)[O-])OS(=O)(=O)[O-])ccc1OC[C@@H](COS(=O)(=O)[O-])OS(=O)(=O)[O-].[Na+].[Na+].[Na+].[Na+] | 62 | 35.7 | 29 | 318 | 8.03 | 2.88 | Non-Toxic | > 100 | Stable | 31 | 0.649 | > 25 | Non-Toxic
2 | COC(=O)c1cc(OC[C@H](COS(=O)(=O)[O-])OS(=O)(=O)[O-])ccc1OCCCCOS(=O)(=O)[O-].[Na+].[Na+].[Na+] | 52 |  | 23 | 613 |  |  | Non-Toxic |  | Stable | 31 |  |  | Non-Toxic
3 | COC(=O)c1cc(OC[C@@H](COS(=O)(=O)[O-])OS(=O)(=O)[O-])ccc1OCCCCOS(=O)(=O)[O-].[Na+].[Na+].[Na+] | 63 |  | 39 | 397 |  |  | Non-Toxic |  | Stable | 27 |  |  | Non-Toxic
4 | O=C([O-])c1cc(OC[C@H](O)CO)ccc1OC[C@@H](O)CO.[Na+] (mixture of isomers) | 41 |  | 23 | 312 |  |  |  |  |  | 21 |  |  | 
5 | COC(=O)c1cc(OC[C@H](O)CO)ccc1OC[C@@H](O)CO (mixture of isomers) | 46 |  | 36 | 286 |  |  |  |  |  | 26 |  |  | 
6 | COC(=O)c1cc(OC[C@@H](COS(=O)(=O)[O-])OS(=O)(=O)[O-])ccc1OC[C@H](COS(=O)(=O)[O-])OS(=O)(=O)[O-].[Na+].[Na+].[Na+].[Na+] | 110 | 2.42 | 28 | 342 | 30.7 | 0.755 | Non-Toxic | > 100 | Stable | 29 | 9.56 |  | Non-Toxic
7 | O=C([O-])c1cc(OC[C@@H](O)CO)ccc1OC[C@H](O)CO.[Na+] (mixture of isomers) | 52 |  | 19 | 294 |  |  |  |  |  | 27 |  |  | 
